Data on one compound can be found in ChEMBL document CHEMBL2417467, “Antiproliferative cardiac glycosides from the latex of Antiaris toxicaria” (J Nat Prod, 2013).

One may read the inhibition as the percentage by which the read-out fell short of the control.

For test [1], the system named is NIH-H460. Briefly: Induction of apoptosis in human NIH-H460 cells assessed as localization of Nur77 in nucleus at 20 nM after 3 hrs by immunofluorescence microscopic analysis. Type of test: functional, cell-based. The gist of the method:
(§1)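 NIH-H460 cells on slides were treated with 20 nM for 3 h, then given MitoTracker Red (25 nM) for 15 min. Cells were permeabilised with 0.01% digitonin in PBS for 30 min and blocked with 1% BSA for 30 min. Anti-Nur77 (1:200) was applied for 3 h at RT, then FITC/Cy3 anti-rabbit IgG for 1 h. DAPI marked nuclei, and images were taken by confocal microscopy.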

Test [2] concerns NIH-H460. As to the kind of experiment: Induction of apoptosis in human NIH-H460 cells assessed as localization of Nur77 in mitochondria at 20 nM after 3 hrs by immunofluorescence microscopic analysis. It counts as functional, cell-based. The method in brief: as §1
The subject of test [3] is NIH-H460. Briefly: Induction of Nur77 protein expression in human NIH-H460 cells at […] by Western blotting analysis. Type of test: functional, cell-based. The gist of the method:
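NIH-H460 cells were treated with vehicle or compound, either at 2.5–40 nM for 3 h or at 20 nM over a time course. Equal amounts of lysate were run on 8% SDS-PAGE and blotted to PVDF. Membranes were blocked in 5% milk/TBST and probed overnight at 4 °C with anti-Nur77 (1:1000). Bands were detected by ECL, with β-actin reprobe as loading control.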

The test system of test [4] is NIH-H460. Briefly: Induction of apoptosis in human NIH-H460 cells assessed as increase in PARP cleavage at 20 nM after 24 hrs by Western blotting analysis. Type of test: functional, cell-based. The method in brief:
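Western blot of NIH-H460 lysates (8% SDS-PAGE, PVDF) probed overnight at 4 °C with anti-PARP (1:1000) to detect cleavage. Detection was by ECL, with β-actin reprobe as loading control. Cleavage was examined at 24 h post-treatment.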
In general terms: Immunoblotting shows a protein as a band on a membrane.

Test [5] is described as follows: Cytotoxicity against human NIH-H460 cells assessed as cell viability at 50 nM after 48 hrs by MTT assay relative to control. Type of test: functional. Particulars: NIH-H460, 48 h. The gist of the method:
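NIH-H460 cells (RPMI 1640, 10% FBS, 1% L-glutamine, penicillin/streptomycin) were seeded at 1 × 10^4 cells/well and exposed to 50 nM for 48 h. MTT was then added at 0.5 mg/mL final in medium for 2 h in the dark at 37 °C. Formazan was dissolved in DMSO for 15 min at RT and read at 570 nm. Output was inhibitory rate (%).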
(In general: Tetrazolium dyes change colour on reduction, which living cells bring about.)

The test system of test [6] is NIH-H460. Briefly: Induction of apoptosis in human NIH-H460 cells assessed as localization of Nur77 in cytoplasm at 20 nM after 3 hrs by immunofluorescence microscopic analysis. Type of test: functional, cell-based. The gist of the method:
as §1

In test [7] the test system is NIH-H460. Briefly: Induction of apoptosis in human NIH-H460 cells assessed as caspase-3 activation at 20 nM after 24 hrs by Western blotting analysis. Type of test: functional, cell-based.
The nature of test [8]: Induction of apoptosis in human NIH-H460 cells at 20 nM after 36 hrs by microscopic analysis relative to control. It counts as functional. The method in brief:
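NIH-H460 cells were exposed to vehicle or 20 nM in serum-free medium for up to 36 h. Detached and attached cells were pooled and stained with 50 μg/mL DAPI plus 100 μg/mL RNase A at 37 °C for 20 min. Apoptotic cells were scored by cytoplasmic shrinkage, membrane blebbing and nuclear condensation/fragmentation, and reported as % apoptotic cells.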

The source made the active and inactive calls. The rule behind the calls is not given here.

As to `C[C@H]1O[C@@H](O[C@H]2CC[C@]3(C=O)[C@H]4C[C@@H](O)[C@]5(C)[C@@H](C6=CC(=O)OC6)CC[C@]5(O)[C@@H]4CC[C@]3(O)C2)[C@H](O)[C@H](O)[C@@H]1O`, the outcome in the test with NIH-H460 [1], with NIH-H460 [2], with NIH-H460 [3], in the test on NIH-H460 [4], in the test with NIH-H460 [6] and with NIH-H460 [7] was Active. In test [5], the inhibition at 0.05 µM came out at 78.9%. This compound also showed an Activity in test [8] of 22.3%.
